Source: ChEMBL document CHEMBL1121641, “Synthesis and anticonvulsant activity of N-(benzoylalkyl)imidazoles and N-(omega-phenyl-omega-hydroxyalkyl)imidazoles” (J Med Chem, 1981)

Tests used:
Mus musculus [1] = assay: Anticonvulsant activity was evaluated by the maximal electroshock test in mice, administered orally; type: functional; settings: po
Procedure, shortened: (§1)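 Mice, groups of 10; compounds given ip or po as aqueous solutions or suspensions in 10% aqueous acacia gum. Maximal seizures elicited 30-60 min after dosing by 60-Hz alternating current, 25 mA for 0.2 s via corneal electrodes. Absence of tonic-extensor seizure scored as protection. ED50 by Litchfield-Wilcoxon with 95% confidence limits, or estimated graphically.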

[2] = Lethal dose in mice determined after intraperitoneal administration.; type: toxicity, organism-based; settings: mouse, in vivo, ip
Procedure, shortened: (§2)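 Mice dosed ip or po with aqueous solution or suspension in 10% aqueous acacia gum, 10 animals per dose. Mortality recorded over 7 days, with behavioural symptoms observed by the Irwin scheme. LD50 derived from dose–mortality data.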

Mus musculus [3] = assay: Anticonvulsant activity by the maximal electroshock test in mice by intraperitoneal administration; type: functional; settings: ip; procedure, shortened: as §1
[4] = Lethal dose determined in mice after oral administration; type: toxicity, organism-based; settings: mouse, in vivo; procedure, shortened: as §2
[5] = Ionization constant was determined by potentiometric titration at 22 degree C; type: physicochemical
Procedure, shortened: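 Methanolic-aqueous 10⁻³ M solutions of the hydrochloride salts titrated with 0.02 M KOH. Glass-calomel electrode system read on an expanded pH scale. pKa' obtained by the Albert-Serjeant procedure.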

[6] = Partition coefficient (logP); type: physicochemical; settings: octanol/water
Procedure, shortened: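 Octanol partitioning at room temperature (20 ± 5 °C) with gentle shaking for 6 h, then centrifugation for 15 min at 2000 rpm. Octanol phase quantified by gas chromatography. Amount in the second phase taken as total sample minus the octanol amount.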

## Nc1ccc(C(=O)Cn2ccnc2)cc1
Mus musculus [1]
  ED50: > 72 mg/kg
[2]
  LD50: 360 mg/kg
Mus musculus [3]
  ED50: > 72 mg/kg

## COc1ccc(C(O)Cn2ccnc2)cc1.Cl (centres undefined)
[2]
  LD50: 360 mg/kg
Mus musculus [3]
  ED50: > 72 mg/kg

## O=C(Cn1ccnc1)c1ccc(Cl)cc1
Mus musculus [1]
  ED50: > 48 mg/kg
[2]
  LD50: 240 mg/kg
Mus musculus [3]
  ED50: > 48 mg/kg

## CC(Cn1ccnc1)C(O)c1ccc(-c2ccccc2)cc1.Cl (centres undefined)
Mus musculus [1]
  ED50: 32.3 mg/kg
[2]
  LD50: 210 mg/kg
Mus musculus [3]
  ED50: 25.7 mg/kg

## O=C(Cn1ccnc1)c1ccc(Oc2ccccc2)cc1
Mus musculus [1]
  ED50: > 20 mg/kg
[2]
  LD50: 100 mg/kg
Mus musculus [3]
  ED50: > 20 mg/kg

## CC(=O)Nc1ccc(C(=O)Cn2ccnc2)cc1
Mus musculus [1]
  ED50: > 200 mg/kg
[2]
  LD50: 1000 mg/kg
Mus musculus [3]
  ED50: > 200 mg/kg

## Cl.OC(Cn1ccnc1)c1cccc(-c2ccccc2)c1 (centres undefined)
Mus musculus [1]
  ED50: 25 mg/kg
[2]
  LD50: 180 mg/kg
Mus musculus [3]
  ED50: 15.8 mg/kg

## Cl.Nc1ccc(C(O)Cn2ccnc2)cc1 (centres undefined)
Mus musculus [1]
  ED50: > 175 mg/kg
[2]
  LD50: 875 mg/kg
Mus musculus [3]
  ED50: > 175 mg/kg

## Cl.O=C1NC(=O)C(c2ccccc2)(c2ccccc2)N1 [PHENYTOIN CHLORIDE]
Mus musculus [1]
  ED50: 9.7 mg/kg
Mus musculus [3]
  ED50: 8.5 mg/kg

## CC(C(O)c1ccc(CCc2ccccc2)cc1)n1ccnc1.Cl (centres undefined)
Mus musculus [1]
  ED50: 36 mg/kg
[2]
  LD50: 180 mg/kg
Mus musculus [3]
  ED50: 15 mg/kg

## COc1ccc(C(=O)Cn2ccnc2)cc1
[2]
  LD50: 270 mg/kg
Mus musculus [3]
  ED50: > 54 mg/kg

## OC(Cn1ccnc1)c1ccc(Cl)cc1 (centres undefined)
Mus musculus [1]
  ED50: > 54 mg/kg
[2]
  LD50: 270 mg/kg
Mus musculus [3]
  ED50: 31 mg/kg

## CC(C(=O)c1ccc(CCc2ccccc2)cc1)n1ccnc1 (centres undefined)
Mus musculus [1]
  ED50: > 23 mg/kg
[2]
  LD50: 115 mg/kg
Mus musculus [3]
  ED50: > 23 mg/kg

## OC(Cn1ccnc1)c1ccc(Cl)cc1Cl (centres undefined)
Mus musculus [1]
  ED50: 39.7 mg/kg
[2]
  LD50: 300 mg/kg
Mus musculus [3]
  ED50: 39.7 mg/kg

## Cl.OC(Cn1ccnc1)c1ccc(Oc2ccccc2)cc1 (centres undefined)
Mus musculus [1]
  ED50: > 48 mg/kg
[2]
  LD50: 360 mg/kg
Mus musculus [3]
  ED50: 31.1 mg/kg

## CC(C)(C(O)c1ccc(CCc2ccccc2)cc1)n1ccnc1.Cl (centres undefined)
Mus musculus [1]
  ED50: > 48 mg/kg
[2]
  LD50: 240 mg/kg
Mus musculus [3]
  ED50: 22.4 mg/kg

## O=C(Cn1ccnc1)c1ccccc1Cl
[2]
  LD50: 360 mg/kg

## O=C(Cn1ccnc1)c1ccc(CCc2ccccc2)cc1
Mus musculus [1]
  ED50: 36.9 mg/kg
Mus musculus [3]
  ED50: 12.7 mg/kg

## Cl.O=[N+]([O-])c1ccc(C(O)Cn2ccnc2)cc1 (centres undefined)
Mus musculus [1]
  ED50: 98 mg/kg
[2]
  LD50: 490 mg/kg
Mus musculus [3]
  ED50: 98 mg/kg

## Cl.OC(CCn1ccnc1)c1ccc(CCc2ccccc2)cc1 (centres undefined)
[4]
  LD50: 560 mg/kg
Mus musculus [1]
  ED50: 24.7 mg/kg
[2]
  LD50: 420 mg/kg
Mus musculus [3]
  ED50: 21 mg/kg

## Cl.Oc1ccc(C(O)Cn2ccnc2)cc1O (centres undefined)
Mus musculus [1]
  ED50: > 230 mg/kg
[2]
  LD50: 1150 mg/kg
Mus musculus [3]
  ED50: > 230 mg/kg

## CC(Cn1ccnc1)C(=O)c1ccc(-c2ccccc2)cc1 (centres undefined)
Mus musculus [1]
  ED50: > 26 mg/kg
[2]
  LD50: 130 mg/kg
Mus musculus [3]
  ED50: 19.5 mg/kg

## O=C(Cn1ccnc1)c1ccc(C2CCCCC2)cc1
[4]
  LD50: 2100 mg/kg
Mus musculus [1]
  ED50: 89.9 mg/kg
[2]
  LD50: > 3000 mg/kg
Mus musculus [3]
  ED50: 62.2 mg/kg

## Cl.OC(Cn1ccnc1)c1ccc(-c2ccccc2)cc1 (centres undefined)
[4]
  LD50: > 30000 mg/kg
Mus musculus [1]
  ED50: 31 mg/kg
[2]
  LD50: 1150 mg/kg
Mus musculus [3]
  ED50: 45 mg/kg

## CCC1(c2ccccc2)C(=O)NC(=O)NC1=O.Cl [PHENOBARBITAL HYDROCHLORIDE]
[4]
  LD50: 237 mg/kg
Mus musculus [1]
  ED50: 17.6 mg/kg
[2]
  LD50: 235 mg/kg
Mus musculus [3]
  ED50: 22.5 mg/kg

## CS(=O)(=O)Nc1ccc(C(=O)Cn2ccnc2)cc1
[4]
  LD50: > 3000 mg/kg
Mus musculus [1]
  ED50: > 300 mg/kg
[2]
  LD50: > 3000 mg/kg
Mus musculus [3]
  ED50: > 300 mg/kg

## O=C(CCn1ccnc1)c1ccc(CCc2ccccc2)cc1
[4]
  LD50: 2100 mg/kg
Mus musculus [1]
  ED50: 112 mg/kg
[2]
  LD50: > 3000 mg/kg
Mus musculus [3]
  ED50: 28.6 mg/kg

## CC(C(O)c1ccc(-c2ccccc2)cc1)n1ccnc1.Cl (centres undefined)
[4]
  LD50: 570 mg/kg
Mus musculus [1]
  ED50: 24.7 mg/kg
[2]
  LD50: 655 mg/kg
Mus musculus [3]
  ED50: 19.6 mg/kg

## Cl.OC(Cn1ccnc1)c1ccc(CCc2ccccc2)cc1 (centres undefined)
[4]
  LD50: 434 mg/kg
Mus musculus [1]
  ED50: 10.2 mg/kg
[2]
  LD50: 270 mg/kg
Mus musculus [3]
  ED50: 5.3 mg/kg

## O=C(Cn1ccnc1)c1cccc(-c2ccccc2)c1
[4]
  LD50: 750 mg/kg
Mus musculus [1]
  ED50: 21 mg/kg
[2]
  LD50: 210 mg/kg
Mus musculus [3]
  ED50: 11.2 mg/kg

## Cl.OC(Cn1ccnc1)c1ccccc1-c1ccccc1 (centres undefined)
[4]
  LD50: 300 mg/kg
Mus musculus [1]
  ED50: 24.5 mg/kg
[2]
  LD50: 155 mg/kg
Mus musculus [3]
  ED50: 18.8 mg/kg

## CCC(C)c1ccc(C(O)Cn2ccnc2)cc1.Cl (centres undefined)
Mus musculus [1]
  ED50: 31.2 mg/kg
[2]
  LD50: 210 mg/kg
Mus musculus [3]
  ED50: 28.5 mg/kg

## CC(C)(C)c1ccc(C(O)Cn2ccnc2)cc1.Cl (centres undefined)
Mus musculus [1]
  ED50: > 42 mg/kg
[2]
  LD50: 210 mg/kg
Mus musculus [3]
  ED50: 42 mg/kg

## O=C(Cn1ccnc1)c1ccc(O)c(O)c1
Mus musculus [1]
  ED50: > 200 mg/kg
[2]
  LD50: 1000 mg/kg
Mus musculus [3]
  ED50: > 200 mg/kg

## CC(C)(C(=O)c1ccc(CCc2ccccc2)cc1)n1ccnc1
Mus musculus [1]
  ED50: > 36 mg/kg
[2]
  LD50: 180 mg/kg
Mus musculus [3]
  ED50: 29.5 mg/kg

## Cl.Oc1ccc(C(O)Cn2ccnc2)cc1 (centres undefined)
Mus musculus [1]
  ED50: > 200 mg/kg
[2]
  LD50: 1000 mg/kg
Mus musculus [3]
  ED50: > 200 mg/kg

## O=C(Cn1ccnc1)c1ccccc1
[5]
  pKa: 6.32
[6]
  logP: 1.03
[2]
  LD50: 360 mg/kg
Mus musculus [3]
  ED50: > 72 mg/kg

## CC(C)(C(O)c1ccc(-c2ccccc2)cc1)n1ccnc1.Cl (centres undefined)
[4]
  LD50: 2400 mg/kg
Mus musculus [1]
  ED50: 25.1 mg/kg
[2]
  LD50: 420 mg/kg
Mus musculus [3]
  ED50: 23.8 mg/kg

## CC(C(=O)c1ccc(-c2ccccc2)cc1)n1ccnc1 (centres undefined)
Mus musculus [1]
  ED50: > 18 mg/kg
[2]
  LD50: 87.5 mg/kg
Mus musculus [3]
  ED50: 13.4 mg/kg

## O=C(Cn1ccnc1)c1ccc(O)cc1
Mus musculus [1]
  ED50: > 150 mg/kg
[2]
  LD50: 750 mg/kg
Mus musculus [3]
  ED50: > 150 mg/kg

## Cl.OC(Cn1ccnc1)c1ccc(C2CCCCC2)cc1 (centres undefined)
[4]
  LD50: 2700 mg/kg
Mus musculus [1]
  ED50: 59.6 mg/kg
[2]
  LD50: 490 mg/kg
Mus musculus [3]
  ED50: 53 mg/kg

## Cl.OC(Cn1ccnc1)c1ccccc1 (centres undefined)
[5]
  pKa: 6.68
[6]
  logP: 0.99
[2]
  LD50: 210 mg/kg
Mus musculus [3]
  ED50: > 42 mg/kg

## O=C(Cn1ccnc1)c1ccc(-c2ccccc2)cc1
[4]
  LD50: 2400 mg/kg
Mus musculus [1]
  ED50: 78.3 mg/kg
[2]
  LD50: 1550 mg/kg
Mus musculus [3]
  ED50: 61.3 mg/kg

## O=C(CCn1ccnc1)c1ccc(-c2ccccc2)cc1
[4]
  LD50: 1150 mg/kg
Mus musculus [1]
  ED50: 40.5 mg/kg
Mus musculus [3]
  ED50: 35.1 mg/kg

## CC(C)(C(=O)c1ccc(-c2ccccc2)cc1)n1ccnc1
[4]
  LD50: 1870 mg/kg
Mus musculus [1]
  ED50: 42.9 mg/kg
[2]
  LD50: > 3000 mg/kg
Mus musculus [3]
  ED50: 38 mg/kg

## CCC(C)c1ccc(C(=O)Cn2ccnc2)cc1 (centres undefined)
Mus musculus [1]
  ED50: > 23 mg/kg
[2]
  LD50: 115 mg/kg
Mus musculus [3]
  ED50: > 23 mg/kg

## O=C(Cn1ccnc1)c1ccc([N+](=O)[O-])cc1
Mus musculus [1]
  ED50: > 72 mg/kg
[2]
  LD50: 360 mg/kg
Mus musculus [3]
  ED50: > 72 mg/kg

## O=C(Cn1ccnc1)c1ccccc1-c1ccccc1
[4]
  LD50: 360 mg/kg
Mus musculus [1]
  ED50: 17.1 mg/kg
[2]
  LD50: 115 mg/kg
Mus musculus [3]
  ED50: 13.5 mg/kg

## CC(C)(C)c1ccc(C(=O)Cn2ccnc2)cc1
Mus musculus [1]
  ED50: > 20 mg/kg
[2]
  LD50: 100 mg/kg
Mus musculus [3]
  ED50: > 20 mg/kg

## O=C(Cn1ccnc1)c1ccc(Cl)cc1Cl
Mus musculus [1]
  ED50: > 84 mg/kg
[2]
  LD50: 420 mg/kg
Mus musculus [3]
  ED50: > 84 mg/kg

## Cl.OC(CCn1ccnc1)c1ccc(-c2ccccc2)cc1 (centres undefined)
Mus musculus [1]
  ED50: 53.5 mg/kg
[2]
  LD50: 360 mg/kg
Mus musculus [3]
  ED50: 44 mg/kg
